Data published in ChEMBL document CHEMBL3102757, “Synthesis and evaluation of the antiparasitic activity of bis-(arylmethylidene) cycloalkanones” (Eur J Med Chem, 2014).
pIC50: −log10 of the molar value. Active and inactive are the calls of the source. The calls are words filed in the database; no cut-off is given here.

How the values were obtained:
[1] = target: Cruzipain (Trypanosoma cruzi) (UniProt P25779); test: Inhibition of Trypanosoma cruzi recombinant cruzaine using Z-FR-AMC as substrate at 100 uM preincubated for 10 mins measured for 5 mins by spectrophotometric analysis in presence of triton relative to DMSO-treated control
Cruzipain (Trypanosoma cruzi), sequence (P25779 123-467 limits assumed): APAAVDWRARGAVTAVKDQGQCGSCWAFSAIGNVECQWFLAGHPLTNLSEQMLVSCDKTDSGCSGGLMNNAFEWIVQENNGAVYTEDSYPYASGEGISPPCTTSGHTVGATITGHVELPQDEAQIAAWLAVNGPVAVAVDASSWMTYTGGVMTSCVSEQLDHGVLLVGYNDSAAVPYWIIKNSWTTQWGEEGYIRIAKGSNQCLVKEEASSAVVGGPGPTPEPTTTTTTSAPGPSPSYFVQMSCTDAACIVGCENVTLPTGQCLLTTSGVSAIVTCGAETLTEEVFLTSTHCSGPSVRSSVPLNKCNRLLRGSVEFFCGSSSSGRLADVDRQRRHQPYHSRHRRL
In short: (§1)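 Fluorescence at ex 340/em 440 nm followed 5 min. Compounds screened at 100 µM. The main screen used 0.01% Triton without pre-incubation. Checks used 0.1% or no Triton and a 10-min pre-incubation. Triplicates, activity versus DMSO control.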

[2] = target: Cruzipain (Trypanosoma cruzi) (UniProt P25779); test: Inhibition of Trypanosoma cruzi recombinant cruzaine using Z-FR-AMC as substrate at 100 uM preincubated for 10 mins measured for 5 mins by spectrophotometric analysis relative to DMSO-treated control; in short: as §1
[3] = target: T1, Glutathione reductase, mitochondrial (Homo sapiens, UniProt P00390); test: Inhibition of human recombinant glutathione reductase using glutathione as substrate preincubated for 30 mins by colorimetric assay
T1 sequence (P00390 whole entry): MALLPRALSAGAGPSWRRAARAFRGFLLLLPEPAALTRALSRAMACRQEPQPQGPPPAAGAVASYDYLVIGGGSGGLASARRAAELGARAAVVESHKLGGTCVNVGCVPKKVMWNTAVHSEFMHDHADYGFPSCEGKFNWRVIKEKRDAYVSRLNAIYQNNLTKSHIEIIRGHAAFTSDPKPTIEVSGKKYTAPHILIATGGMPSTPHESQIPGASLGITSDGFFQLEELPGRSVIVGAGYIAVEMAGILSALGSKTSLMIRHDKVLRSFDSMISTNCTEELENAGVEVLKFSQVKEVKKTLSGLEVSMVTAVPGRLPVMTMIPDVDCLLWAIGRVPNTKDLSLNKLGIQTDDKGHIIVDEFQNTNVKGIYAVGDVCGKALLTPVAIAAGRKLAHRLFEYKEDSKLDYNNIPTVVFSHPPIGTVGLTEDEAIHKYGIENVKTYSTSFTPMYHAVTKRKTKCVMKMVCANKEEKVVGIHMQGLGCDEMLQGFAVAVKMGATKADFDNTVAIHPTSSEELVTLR
In short: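 Recombinant human glutathione reductase (10 mU) in 100 mM potassium phosphate pH 7.0, 1 mM EDTA, 400 µM NADPH. Pre-incubated with compound 30 min at 27 °C. Started with oxidized glutathione (10 µL of 1 mM stock). […] Carmustine positive control.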

Trypanothione reductase = Trypanothione reductase (Trypanosoma cruzi, UniProt P28593); test: Inhibition of Trypanosoma cruzi trypanothione reductase expressed in Escherichia coli BL21(DE3) assessed as reduction of oxidized trypanothione preincubated for 30 mins measured for 30 mins by spectrophotometric analysis
Trypanothione reductase, sequence (P28593 whole entry): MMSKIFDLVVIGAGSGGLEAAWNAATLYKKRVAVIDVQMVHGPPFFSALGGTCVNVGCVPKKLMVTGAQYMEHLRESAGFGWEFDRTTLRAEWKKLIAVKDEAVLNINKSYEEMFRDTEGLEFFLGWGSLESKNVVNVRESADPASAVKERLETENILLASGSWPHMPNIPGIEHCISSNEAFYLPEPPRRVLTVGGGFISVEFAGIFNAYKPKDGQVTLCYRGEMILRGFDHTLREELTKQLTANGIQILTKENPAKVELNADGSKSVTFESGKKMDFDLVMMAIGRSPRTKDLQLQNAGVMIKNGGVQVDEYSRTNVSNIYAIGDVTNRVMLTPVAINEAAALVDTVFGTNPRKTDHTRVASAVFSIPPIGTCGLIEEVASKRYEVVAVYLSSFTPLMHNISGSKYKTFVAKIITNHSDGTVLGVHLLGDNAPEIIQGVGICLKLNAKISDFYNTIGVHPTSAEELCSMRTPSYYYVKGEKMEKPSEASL

[4] = Selectivity index, ratio of CC50 for mouse peritoneal macrophages to IC50 for Leishmania amazonensis IFLA/BR/1967/PH-8 promastigotes; type: functional
In short: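 Ratio of peritoneal macrophage CC50 (MTT, 24 h) to promastigote IC50 (MTT, 48 h).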

[5] = Cytotoxicity against mouse peritoneal macrophages after 24 hrs by MTT assay; type: cell-based, Peritoneal macrophage cell
In short: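 Murine peritoneal macrophages (5×10^5) cultured 24 h with a range of compound concentrations. Viability read by MTT, given as % lysis relative to cultures treated with amphotericin B (1 µg/mL).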

Trypanosoma cruzi = test: Trypanocidal activity against Trypanosoma cruzi Tulahuen amastigotes infected in mouse L929 cells assessed as parasite growth inhibition after 7 days by beta-galactosidase assay; type: functional, organism-based; conditions: L929, 168 h
In short: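 L-929 fibroblasts (4.0×10^3/well) infected with β-galactosidase-expressing Tulahuen trypomastigotes (4.0×10^4/well) for 2 h, then washed. Compounds added at 48 h, in tetraplicate, RPMI without phenol red plus 10% FBS. After 7 days, chlorophenol red β-D-galactopyranoside (100 µM) and 0.1% Nonidet P-40 added overnight at 37 °C. Read at 570 nm as % growth inhibition. Benznidazole control.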

Leishmania amazonensis = test: Antileishmanial activity against Leishmania amazonensis IFLA/BR/1967/PH-8 promastigotes assessed as parasite growth inhibition after 48 hrs by MTT assay; conditions: IFLA/BR/1967/PH-8, 48 h
[6] = Selectivity index, ratio of CC50 for mouse L929 cells to IC50 for Trypanosoma cruzi Tulahuen amastigotes; type: functional
In short: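 Ratio of L-929 CC50 (alamarBlue, 96 h) to amastigote IC50 from the β-galactosidase infection assay.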

[7] = Cytotoxicity against mouse L929 cells after 96 hrs by Alamar blue assay; type: cell-based
In short: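 L-929 fibroblasts seeded at 4.0×10^3 per well, same culture timing as the infection assay, exposed to rising concentrations for 96 h in tetraplicate. alamarBlue added, absorbance at 570 and 600 nm after 4–6 h. Viability as % reduction versus untreated cells. CC50 by linear interpolation.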

Compound	inhibition [1]	inhibition [2] [%]	pIC50 [3]	pIC50 (Trypanothione reductase)	Ratio CC50/IC50 [4]	CC50 at 24 h [5] [µM]	pIC50 (Trypanosoma cruzi)	pIC50 (Leishmania amazonensis)	Ratio CC50/IC50 [6]	CC50 at 96 h [7] [µM]
O=C1/C(=C/c2ccnc3ccccc23)CCC/C1=C\c1ccnc2ccccc12	inactive	42	< 4.00	< 4.00	1	0.6	< 3.60	6.22		
[N-]=[N+]=NCc1ccc(/C=C2\CC/C(=C\c3ccc(CN=[N+]=[N-])cc3)C2=O)cc1			3.64	< 4.00			< 3.60			
O=C1/C(=C/c2ccccc2)CC/C1=C\c1ccccc1			< 4.00	< 4.00	1.6	76.2	4.14	4.33	5.1	375
O=C1/C(=C/c2ccc[nH]2)CC/C1=C\c1ccc[nH]1			< 4.00	< 4.00	3.8	55.8	< 3.60	4.83		
O=C1/C(=C/c2cccc3cnccc23)CCC/C1=C\c1cccc2cnccc12	inactive	19	< 4.00	< 4.00	9.3	78.1	4.16	5.08	2.7	188
Cc1ccc(/C=C2\CCC/C(=C\c3ccc(C)cc3)C2=O)cc1	inactive	32	< 4.00	< 4.00	0.2	19.7	3.64	3.96	1.1	250
O=NN(CCCl)C(=O)NCCCl [CARMUSTINE]			5.09							
O=C1/C(=C/c2ccccc2)CCC/C1=C\c1ccccc1 [2,6-DIBENZYLIDENECYCLOHEXANONE]	inactive	31	< 4.00	4.34	6	50.6	< 3.60	5.08		
O=C1/C(=C/c2ccc[nH]2)CCC/C1=C\c1ccc[nH]1			< 4.00	< 4.00	15.7	83.2	3.60	5.28	1.5	375
O=C1/C(=C/c2ccncc2)CC/C1=C\c1ccncc1	inactive	23	< 4.00	< 4.00			< 3.60			
O=C1/C(=C/c2ccc([N+](=O)[O-])cc2)CC/C1=C\c1ccc([N+](=O)[O-])cc1	inactive	35	< 4.00	< 4.00			< 3.60			
